pIC50: −log10 of the molar value. Values after ≈ are worked out from the molar mass of the structure shown. Active and inactive are the calls of the source. No cut-off for these calls is given here.
Assays:
[1] = target: Cyclin-dependent kinase 4/cyclin D1 (Homo sapiens, UniProt P11802); experiment: Inhibition of CDK4/Cyclin D1 expressed in Sf9 cells assessed as inhibition of Rb phosphorylation
How it was run: (§1)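 CDK4/cyclin D1 or CDK2/cyclin E was purified from baculovirus-infected Sf-9 cells. The substrate was bacterial GST-Rb on glutathione-sepharose beads, with [³³P]ATP. Reactions ran 30 min at 30 °C in filter plates, were washed four times and counted. IC₅₀ (µg/mL) came from dose–response curves, as the mean of at least two determinations.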

[2] = target: Cyclin-dependent kinase 2/cyclin E1 (Homo sapiens, UniProt P24941); experiment: Inhibition of CDK2/Cyclin E expressed in Sf9 cells assessed as inhibition of Rb phosphorylation; how it was run: as §1
[3] = Selectivity for CDK4/Cyclin D1 over CDK2/Cyclin E
How it was run: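 Selectivity was calculated as CDK2 IC₅₀ divided by CDK4 IC₅₀, using the Rb-phosphorylation kinase assay values.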

[4] = tested on: HCT-116; experiment: Cytotoxicity against human HCT116 cells after 3 days by MTT assay; type: functional, cell-based; settings: HCT-116, 72 h
How it was run: (§2)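 Cells (PC-6 shown) were kept in RPMI 1640 with 10% FBS and plated on day 0. Compound, serially diluted in DMSO, was added on day 1 at ten concentrations. Viable cells were counted by MTT after 3 days of culture. The 50% growth-inhibition concentration was solved from 100×[(T−T₀)/(C−T₀)]=50, where T₀ is the optical density at time zero.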

[5] = tested on: PC-6; experiment: Cytotoxicity against human PC6 cells after 3 days by MTT assay; type: functional, cell-based; settings: PC-6, 72 h; how it was run: as §2
[6] = Aqueous solubility of compound; type: physicochemical; settings: water (aqueous)
[7] = tested on: HCT-116; experiment: Cell cycle arrest in human HCT116 cells assessed as accumulation at G1 phase at 100 ng/mL after 16 hrs using propidium iodide staining by flow cytometry; type: functional
How it was run: (§3)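 HCT116 cells were treated for 16 h with compound at concentrations in ng/mL, with DMSO as control. Cells were then collected and their DNA content was analysed by flow cytometry. The percentages of cells in G0/G1, S and G2/M were quantified.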

[8] = tested on: HCT-116; experiment: Cell cycle arrest in human HCT116 cells assessed as decrease in accumulation at S phase at 100 ng/mL after 16 hrs using propidium iodide staining by flow cytometry; type: functional, cell-based; how it was run: as §3
[9] = tested on: HCT-116; experiment: Cell cycle arrest in human HCT116 cells assessed as decrease in accumulation at G2/M phase at 100 ng/mL after 16 hrs using propidium iodide staining by flow cytometry; type: functional, cell-based; how it was run: as §3
[10] = tested on: HCT-116; experiment: Antitumor activity against human HCT116 cells xenografted in BALB/c mouse assessed as maximum tumor volume inhibition rate at 260 mg/kg, iv qd for 4 days measured 5 days post dose; type: functional
How it was run: (§4)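 HCT116 tumour cells implanted s.c. in right hind limb of male BALB/c-nu/nu mice aged 5 or 6 weeks. Dosing began once tumours averaged 80–100 mm³, with compound in 20% Captisol solution given iv or po once daily for 4 days (qdx4). Tumour volume was measured periodically by caliper and body weight was followed. Maximum inhibition of tumour volume and maximum body weight loss are reported with their day after first dose. Deaths were scored as from toxicity or from tumour, out of 5 mice.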

[11] = tested on: Mus musculus; experiment: Toxicity in human HCT116 cells xenografted BALB/c mouse assessed as maximum body weight loss rate at 260 mg/kg, iv qd for 4 days; type: organism-based, HCT-116; design: dose 260 mg/kg, route intravenous; settings: in vivo, 96 h; how it was run: as §4
[12] = tested on: Mus musculus; experiment: Toxicity in human HCT116 cells xenografted BALB/c mouse assessed as mouse mortality at 260 mg/kg, iv qd for 4 days; type: organism-based, HCT-116; design: dose 260 mg/kg, route intravenous; settings: in vivo, 96 h
How it was run: (§5)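 HCT116 cells implanted subcutaneously in right hind limb of male BALB/c-nu/nu mice aged 5 or 6 weeks; dosing began once tumours averaged 80–100 mm³. Compound in 20% Captisol solution given iv or po once daily for 4 days (qdx4). Tumour volume measured periodically by caliper. Deaths scored as toxicity deaths/tumour deaths/mice used, n=5 per group.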

[13] = tested on: HCT-116; experiment: Antitumor activity against human HCT116 cells xenografted in BALB/c mouse assessed as tumor induced mouse death at 260 mg/kg, iv qd for 4 days; type: functional, organism-based; design: dose 260 mg/kg; how it was run: as §4
[14] = tested on: HCT-116; experiment: Cell cycle arrest in human HCT116 cells assessed as accumulation at G1 phase at 60 ng/mL after 16 hrs using propidium iodide staining by flow cytometry; type: functional; how it was run: as §3
[15] = tested on: HCT-116; experiment: Antitumor activity against human HCT116 cells xenografted in BALB/c mouse assessed as maximum tumor volume inhibition rate at 300 mg/kg, iv qd for 4 days measured 9 days post dose; type: functional; how it was run: as §4
[16] = tested on: HCT-116; experiment: Antitumor activity against human HCT116 cells xenografted in BALB/c mouse assessed as maximum tumor volume inhibition rate at 350 mg/kg, po qd for 4 days measured 6 days post dose; type: functional; how it was run: as §4
[17] = tested on: Mus musculus; experiment: Toxicity in human HCT116 cells xenografted BALB/c mouse assessed as maximum body weight loss rate at 300 mg/kg, iv qd for 4 days measured 7 days post dose; type: organism-based, HCT-116; design: dose 300 mg/kg, route intravenous; settings: in vivo, 168 h; how it was run: as §4
[18] = tested on: Mus musculus; experiment: Toxicity in human HCT116 cells xenografted BALB/c mouse assessed as maximum body weight loss rate at 350 mg/kg, po qd for 4 days measured 5 days post dose; type: organism-based, HCT-116; design: dose 350 mg/kg, route oral; settings: in vivo, 120 h; how it was run: as §4
[19] = tested on: Mus musculus; experiment: Toxicity in human HCT116 cells xenografted BALB/c mouse assessed as mouse mortality at 300 mg/kg, iv qd for 4 days; type: organism-based, HCT-116; design: dose 300 mg/kg, route intravenous; settings: in vivo, 96 h; how it was run: as §5
[20] = tested on: Mus musculus; experiment: Toxicity in human HCT116 cells xenografted BALB/c mouse assessed as mouse mortality at 350 mg/kg, po qd for 4 days; type: organism-based, HCT-116; design: dose 350 mg/kg, route oral; settings: in vivo, 96 h; how it was run: as §5
[21] = tested on: HCT-116; experiment: Antitumor activity against human HCT116 cells xenografted in BALB/c mouse assessed as tumor induced mouse death at 300 mg/kg, iv qd for 4 days; type: functional, organism-based; design: dose 300 mg/kg; how it was run: as §4
[22] = tested on: HCT-116; experiment: Antitumor activity against human HCT116 cells xenografted in BALB/c mouse assessed as tumor induced mouse death at 350 mg/kg, po qd for 4 days; type: functional, organism-based; design: dose 350 mg/kg; how it was run: as §4

Chain of Cyclin-dependent kinase 4/cyclin D1 (P11802 whole entry): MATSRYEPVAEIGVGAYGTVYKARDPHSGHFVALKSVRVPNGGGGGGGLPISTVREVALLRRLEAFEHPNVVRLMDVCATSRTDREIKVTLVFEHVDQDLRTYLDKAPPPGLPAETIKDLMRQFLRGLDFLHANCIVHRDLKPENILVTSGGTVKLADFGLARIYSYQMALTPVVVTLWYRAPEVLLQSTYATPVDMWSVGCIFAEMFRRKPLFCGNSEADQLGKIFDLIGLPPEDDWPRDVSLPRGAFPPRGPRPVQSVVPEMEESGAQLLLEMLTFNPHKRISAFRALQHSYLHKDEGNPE
Chain of Cyclin-dependent kinase 4/cyclin D1 (P24385 whole entry, further chain): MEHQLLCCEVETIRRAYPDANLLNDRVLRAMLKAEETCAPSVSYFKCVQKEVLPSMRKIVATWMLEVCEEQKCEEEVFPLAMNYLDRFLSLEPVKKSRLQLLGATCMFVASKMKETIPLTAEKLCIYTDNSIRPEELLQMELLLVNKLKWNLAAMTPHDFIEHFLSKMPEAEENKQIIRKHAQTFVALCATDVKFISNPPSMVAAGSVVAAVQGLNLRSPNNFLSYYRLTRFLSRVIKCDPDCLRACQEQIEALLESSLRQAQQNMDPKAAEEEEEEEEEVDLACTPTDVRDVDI

In the case of CN(C)Cc1cccc(/C=N/Nc2ncnc3sc(C(C)(C)C)cc23)c1, the pIC50 [1] was 7.15, the pIC50 [2] was 5.52 and the Selectivity ratio [3] was 42.3. The IC50 [4] was 0.405 µg/mL (≈ 1.1 µM) and the IC50 [5] was 0.598 µg/mL (≈ 1.63 µM).
With CC(C)(C)c1cc2c(N/N=C/c3ccc(CO)cc3)ncnc2s1 the pIC50 [1] was 5.93, the pIC50 [2] was 6.12 and the Selectivity ratio [3] was 0.7. For the same molecule, the IC50 [4] was 0.665 µg/mL (≈ 1.95 µM) and the IC50 [5] was 0.556 µg/mL (≈ 1.63 µM).
For CN(C)Cc1cccc(/C=N/Nc2ncnc3sc(C(C)(C)C)cc23)n1, the pIC50 [1] was 6.82, the pIC50 [2] was 5.42 and the Selectivity ratio [3] was 25. The IC50 [4] was 0.419 µg/mL (≈ 1.14 µM), the IC50 [5] was 0.381 µg/mL (≈ 1.03 µM) and the solubility [6] was 44 µg/mL (≈ 119 µM).
CC(C)(C)c1cc2c(N/N=C/c3ccc4c(c3)CNC4)ncnc2s1 gave a pIC50 [1] of 6.63, a pIC50 [2] of 5.83 and a Selectivity ratio [3] of 6.3. It also gave an IC50 [4] of 0.111 µg/mL (≈ 0.316 µM), an IC50 [5] of 0.071 µg/mL (≈ 0.202 µM) and an Activity [7] of 62%. For the same molecule, the Activity [8] was “Active”, the Activity [9] was “Active” and the solubility [6] was 2.8 µg/mL (≈ 7.97 µM). For the same molecule, the inhibition in vivo at 260 mg/kg [10] was 61%, the Activity [11] was less than 0% and the Activity [12] was “Non-toxic”. For the same molecule, the Activity [13] was “Active”.
For CNCc1ccc(/C=N/Nc2ncnc3sc(C(C)(C)C)cc23)cc1, the pIC50 [1] was 6.97, the pIC50 [2] was 5.72 and the Selectivity ratio [3] was 17.9. It also gave an IC50 [4] of 0.056 µg/mL (≈ 0.158 µM), an IC50 [5] of 0.044 µg/mL (≈ 0.124 µM) and an Activity [14] of 57%. It also gave a solubility [6] of 783 µg/mL (≈ 2220 µM), an inhibition in vivo at 300 mg/kg [15] of 54% and an inhibition in vivo at 350 mg/kg [16] of 57%. The Activity [17] was 9.7%, the Activity [18] was 16% and the Activity [19] was “Non-toxic”. The Activity [20] was “Non-toxic”, the Activity [21] was “Active” and the Activity [22] was “Active”.
CN(C)S(=O)(=O)c1ccc(/C=N/Nc2ncnc3sc(C(C)(C)C)cc23)cc1 showed a pIC50 [1] of less than 4.32, a pIC50 [2] of 5.53 and an IC50 [4] of 1.42 µg/mL (≈ 3.4 µM). The IC50 [5] was 2.12 µg/mL (≈ 5.08 µM).
Work on CC(C)(C)c1cc2c(N/N=C/c3ccc(C(=O)O)cc3)ncnc2s1 yielded a pIC50 [1] of 5.56, a pIC50 [2] of 5.96 and a Selectivity ratio [3] of 0.4. It also gave an IC50 [4] of 9.99 µg/mL (≈ 28.2 µM) and an IC50 [5] of 7.22 µg/mL (≈ 20.4 µM).
In the case of CN(C)Cc1ccc(/C=N/Nc2ncnc3sc(C(C)(C)C)cc23)cc1, the pIC50 [1] was 6.68, the pIC50 [2] was 5.79 and the Selectivity ratio [3] was 7.8. The IC50 [4] was 0.128 µg/mL (≈ 0.348 µM) and the IC50 [5] was 0.107 µg/mL (≈ 0.291 µM).

Source: ChEMBL document CHEMBL1153092, “Discovery of novel thieno[2,3-d]pyrimidin-4-yl hydrazone-based inhibitors of cyclin D1-CDK4: synthesis, biological evaluation and structure-activity relationships. Part 2” (Bioorg Med Chem, 2009)
